The values below come from ChEMBL document CHEMBL2385063, “Identification of 2-(2-(1-naphthoyl)-8-fluoro-3,4-dihydro-1H-pyrido[4,3-b]indol-5(2H)-yl)acetic acid (setipiprant/ACT-129968), a potent, selective, and orally bioavailable chemoattractant receptor-homologous molecule expressed on Th2 cells (CRTH2) antagonist” (J Med Chem, 2013).

In general, solubility refers to how much of the substance goes into solution per volume. As a reminder, the bioavailability is the share of a dose that reaches the circulation, judged against a reference dose that is usually intravenous. For orientation: half-life means the time in which the quantity being followed falls by half. A lower half-life goes with fast loss. One may read the pIC50 as the negative decadic logarithm of the IC50, by convention in mol/L.

Data set [1] is described as follows: Solubility of the compound in water at pH 5.7. The format is physicochemical. A digest of the protocol:
(§1)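 Compound stirred in 200 μL water at 300 rpm, 25 °C, for 24 h. The biphasic mixture was vacuum-filtered. Filtrate concentration was measured by reversed-phase HPLC with UV detection at 250 nm and quantified from peak area against a calibration curve.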

Data set [2] in a line: Oral bioavailability in Wistar rat at 10 mg/kg. The format is ADME, organism-based. The following applies: in vivo. A digest of the protocol:
(§2)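 Male Wistar rats, three animals per experiment, given iv (0.2, 1 or 2 mg/kg) and po (2 or 10 mg/kg) doses as solutions; AUC0-last, plasma clearance, half-life and oral bioavailability derived.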

Data set [3] in a line: Half life in Wistar rat at 1 mg/kg, iv and 10 mg/kg, po. Type of data set: ADME, organism-based. The following applies: in vivo. A digest of the protocol:
as §2

Data set [4] relates to Rattus norvegicus. Briefly: AUC(0 to last) in Wistar rat at 1 mg/kg, iv and 10 mg/kg, po. Conditions: in vivo. The format is ADME, organism-based, Plasma. In outline:
as §2

Data set [5] is described as follows: Solubility of the compound in water. The format is physicochemical. A digest of the protocol:
(§3)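 Compound was stirred in water, 60 mM citrate buffer pH 4 or 70 mM phosphate buffer pH 7 at 300 rpm, 25 °C, for 24 h. The mixture was filtered, and the filtrate concentration was measured by HPLC-UV at 250 nm against a calibration curve.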

The target in data set [6] is T1, Prostaglandin D2 receptor 2 (Mus musculus) (UniProt Q9Z2J6).
T1 sequence (whole entry): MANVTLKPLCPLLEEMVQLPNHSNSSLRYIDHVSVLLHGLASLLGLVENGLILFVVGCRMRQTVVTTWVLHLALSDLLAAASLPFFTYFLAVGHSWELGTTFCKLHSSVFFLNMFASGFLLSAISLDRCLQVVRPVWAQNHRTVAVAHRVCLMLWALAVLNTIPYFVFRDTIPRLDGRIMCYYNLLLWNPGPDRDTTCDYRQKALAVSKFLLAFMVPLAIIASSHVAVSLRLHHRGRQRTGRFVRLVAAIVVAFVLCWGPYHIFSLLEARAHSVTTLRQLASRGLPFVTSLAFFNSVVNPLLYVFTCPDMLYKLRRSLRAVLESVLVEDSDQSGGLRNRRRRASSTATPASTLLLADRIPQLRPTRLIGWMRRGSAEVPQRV
Briefly: Partial agonist activity at mouse CRTH2 receptor assessed as calcium flux by cell-based FLIPR assay. Type of data set: functional. (A change in cytosolic calcium serves as a functional read-out for many receptors and channels.)

The target of data set [7] is T2, Chemoattractant receptor-homologous molecule expressed on Th2 cells (Cavia porcellus) (UniProt Q56D28).
T2 sequence (whole entry): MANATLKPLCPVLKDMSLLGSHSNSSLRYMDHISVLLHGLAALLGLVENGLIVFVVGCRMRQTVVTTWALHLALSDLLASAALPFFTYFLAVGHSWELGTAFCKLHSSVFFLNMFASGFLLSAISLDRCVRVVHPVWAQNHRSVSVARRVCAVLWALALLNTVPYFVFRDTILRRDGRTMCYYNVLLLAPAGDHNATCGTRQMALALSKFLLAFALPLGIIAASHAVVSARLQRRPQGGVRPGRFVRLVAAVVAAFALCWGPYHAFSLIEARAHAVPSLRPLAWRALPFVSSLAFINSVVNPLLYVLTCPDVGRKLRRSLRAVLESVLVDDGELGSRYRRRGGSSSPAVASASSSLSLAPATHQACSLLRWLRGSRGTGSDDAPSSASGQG
Briefly: Partial agonist activity at guinea pig CRTH2 receptor assessed as calcium flux by cell-based FLIPR assay. The format is functional.

A short description of data set [8]: Volume of distribution at steady state in Wistar rat at 1 mg/kg, iv and 10 mg/kg, po. Conditions: in vivo, read-out: Vdss. The format is ADME, organism-based. In outline:
(§4)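 Male Wistar rats, three animals per experiment, were dosed intravenously and orally with compound given as solutions.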

The next data set deals with CYP3A4 (Homo sapiens, UniProt P08684). Briefly: Inhibition of CYP3A4 in human liver microsomes assessed as midazolam-1'-hydroxylation by LC-MS/MS analysis. Type of data set: ADME, Microsome. Conditions: human, liver microsomes, probe midazolam (1'-hydroxylation). (In general: Microsomes from liver hold many membrane-bound enzymes, among them those of drug oxidation.)

For the next data set, the target named is CYP2D6 (Homo sapiens, UniProt P10635). Briefly: Inhibition of CYP2D6 in human liver microsomes assessed as dextromethorphan O-demethylation by LC-MS/MS analysis. The format is ADME, Microsome. Conditions: human, liver microsomes, probe dextromethorphan (O-demethylation).
Data set [9] can be described thus: Solubility of the compound in water at pH 4.3. The format is physicochemical. In outline: as §3
Data set [10] is described as follows: Half life in Wistar rat at 2 mg/kg, iv and 10 mg/kg, po. Type of data set: ADME, organism-based. The following applies: in vivo. In outline:
as §2

Data set [11] in a line: Plasma clearance in Wistar rat at 2 mg/kg, iv and 10 mg/kg, po. The format is ADME, organism-based. In outline:
as §2

Data set [12] relates to Rattus norvegicus. Briefly: AUC(0 to last) in Wistar rat at 2 mg/kg, iv and 10 mg/kg, po. The format is ADME, organism-based, Plasma. Conditions: in vivo. In outline: as §2
Data set [13] in a line: Volume of distribution at steady state in Wistar rat at 2 mg/kg, iv and 10 mg/kg, po. Type of data set: ADME, organism-based. The following applies: in vivo, read-out: Vdss. In outline:
as §4

Data set [14] in a line: Solubility of the compound in water at pH 4.9. The format is physicochemical. A digest of the protocol: as §1
The nature of data set [15]: Clearance in beagle dog at 1 mg/kg, iv. The format is ADME, organism-based, Canis lupus familiaris. On the set-up: dose 1 mg/kg, route intravenous. The following applies: in vivo. In outline:
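Male Beagle dogs, three per experiment, given 1 mg/kg iv as a solution in 10% propylene glycol; plasma clearance determined.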

Data set [16] is described as follows: Oral bioavailability in beagle dog at 10 mg/kg. The format is ADME, organism-based, Canis lupus familiaris. The following applies: in vivo. In outline:
(§5)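 Male Beagle dogs, three per experiment, dosed orally at 10 mg/kg (with a 1 mg/kg iv arm) as solutions containing 10% propylene glycol; AUC0-last and oral bioavailability derived.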

For the next data set, the system named is Canis familiaris. Briefly: AUC (0 to last) in beagle dog at 10 mg/kg, po. The format is ADME, organism-based, Canis lupus familiaris, Plasma. Further details: time 0 - last, dose 10 mg/kg, route oral. Conditions: in vivo. In outline:
as §5

Data set [17] in a line: Solubility of the compound in water at pH 3.9. Type of data set: physicochemical. In outline: as §3
Data set [18] in a line: Solubility of the compound in water at pH 3.8. Type of data set: physicochemical. A digest of the protocol: as §3
A short description of data set [19]: Oral bioavailability in Wistar rat at 2 mg/kg. The format is ADME, organism-based. Conditions: in vivo. A digest of the protocol:
as §2

Data set [20] is described as follows: Half life in Wistar rat at 0.2 mg/kg, iv and 2 mg/kg, po. The format is ADME, organism-based. Conditions: in vivo. A digest of the protocol: as §2
A short description of data set [21]: Plasma clearance in Wistar rat at 0.2 mg/kg, iv and 2 mg/kg, po. The format is ADME, organism-based. In outline: as §2
Data set [22] relates to Rattus norvegicus. As to the kind of experiment: AUC(0 to last) in Wistar rat at 0.2 mg/kg, iv and 2 mg/kg, po. The format is ADME, organism-based, Plasma. Conditions: in vivo. In outline:
as §2

The nature of data set [23]: Volume of distribution at steady state in Wistar rat at 0.2 mg/kg, iv and 2 mg/kg, po. The format is ADME, organism-based. The following applies: in vivo, read-out: Vdss. In outline: as §4

Molecules are shown by their SMILES. pIC50: −log10 of the molar value. Converted amounts (≈) assume the structure as drawn. The source made the active and inactive calls. No cut-off for these calls is given here. A value given as a limit tells only on which side of the number the result lay.

Sequence of CYP3A4 (P08684 whole entry): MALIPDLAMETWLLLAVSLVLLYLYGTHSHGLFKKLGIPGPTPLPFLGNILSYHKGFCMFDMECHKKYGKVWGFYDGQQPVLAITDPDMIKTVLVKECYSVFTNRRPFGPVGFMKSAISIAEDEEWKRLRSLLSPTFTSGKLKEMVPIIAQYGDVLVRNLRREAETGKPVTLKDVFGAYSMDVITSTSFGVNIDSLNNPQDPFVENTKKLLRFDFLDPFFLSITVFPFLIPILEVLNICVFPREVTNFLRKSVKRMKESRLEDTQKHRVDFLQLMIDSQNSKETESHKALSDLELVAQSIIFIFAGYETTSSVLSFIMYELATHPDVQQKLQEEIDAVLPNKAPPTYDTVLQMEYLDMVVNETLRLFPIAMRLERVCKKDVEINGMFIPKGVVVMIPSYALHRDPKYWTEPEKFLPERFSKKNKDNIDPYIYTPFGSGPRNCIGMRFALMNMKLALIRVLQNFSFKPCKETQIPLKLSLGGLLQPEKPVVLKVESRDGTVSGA
Sequence of CYP2D6 (P10635 whole entry): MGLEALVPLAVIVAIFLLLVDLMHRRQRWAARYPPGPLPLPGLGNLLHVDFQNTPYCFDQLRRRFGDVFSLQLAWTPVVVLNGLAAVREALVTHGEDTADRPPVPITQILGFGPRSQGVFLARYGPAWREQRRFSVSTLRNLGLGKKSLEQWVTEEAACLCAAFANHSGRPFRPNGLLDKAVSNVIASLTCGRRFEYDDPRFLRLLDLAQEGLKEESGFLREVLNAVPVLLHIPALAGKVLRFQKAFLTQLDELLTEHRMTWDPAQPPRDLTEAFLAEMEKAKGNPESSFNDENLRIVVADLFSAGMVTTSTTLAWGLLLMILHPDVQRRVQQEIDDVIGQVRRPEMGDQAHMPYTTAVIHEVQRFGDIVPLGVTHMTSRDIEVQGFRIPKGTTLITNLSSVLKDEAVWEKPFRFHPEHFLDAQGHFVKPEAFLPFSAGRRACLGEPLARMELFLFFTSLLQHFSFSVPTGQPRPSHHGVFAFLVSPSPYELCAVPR

In [1], `O=C(O)Cn1c2c(c3cc(F)ccc31)CN(C(=O)Cc1cccc3ccccc13)CC2` came in with a solubility of 28 µg/mL (≈ 67.2 µM).

In [2], `O=C(O)Cn1c2c(c3ccccc31)CN(C(=O)c1cccc3ccccc13)CC2` yielded a bioavailability of 36%. In data set [3], this molecule gave a half-life of 5.8 h. The molecule also yielded an AUClast in the data set with Rattus norvegicus [4] of 57300 ng·h/mL. The molecule also gave a solubility in [5] of 335 µg/mL (≈ 871 µM). Further, the outcome in data set [6] and in data set [7] was Active. Moreover, the Vd in data set [8] was 0.4 L/kg.

Molecule `O=C(O)Cn1c2c(c3ccccc31)CN(C(=O)c1ccccc1)CC2` showed an AUClast in the data set with Rattus norvegicus [4] of 6300 ng·h/mL. The pIC50 at CYP3A4 and on CYP2D6 was less than 4.30 each time. The molecule further had a solubility in [9] of 64 µg/mL (≈ 191 µM). Further, the Vd in data set [8] was 0.4 L/kg.

On to `CCc1ccc(-c2ccc(C(=O)N3CCc4c(c5ccccc5n4CC(=O)O)C3)cc2)cc1`, for which, in [2], the bioavailability was 4%. For the same molecule, the half-life in data set [10] was 0.5 h. For the same molecule, the clearance in [11] was found to be 35 mL/min/kg. Further, in the data set with Rattus norvegicus [12], the AUClast amounted to 171 ng·h/mL. The concentration in solution in [9] (solubility) was 2 µg/mL (≈ 4.56 µM). The Vd in data set [13] turned out to be 0.4 L/kg.

Regarding `O=C(O)Cn1c2c(c3cc(F)ccc31)CN(C(=O)c1cccc(Cl)c1)CC2`, the bioavailability is 23% in data set [2] and 64% in [16]. This molecule had a half-life in data set [3] of 2.3 h. The AUClast is 6450 ng·h/mL in the data set with Rattus norvegicus [4] and 9620 ng·h/mL with Canis familiaris. For the same molecule, in data set [14], the solubility turned out to be 25 µg/mL (≈ 64.6 µM). Also, the outcome in [6] and in data set [7] was Active. The clearance in data set [15] is 11 mL/min/kg. Moreover, in data set [8], the Vd is 0.4 L/kg.

As for `O=C(O)Cn1c2c(c3cc(F)ccc31)CN(C(=O)c1cccc3ccccc13)CC2` [SETIPIPRANT], the bioavailability in data set [2] amounted to 44%; in data set [16], 55%. Further, the half-life in data set [10] was 6 h. Besides, the clearance in data set [11] and in data set [15] was 1.3 mL/min/kg in each case. In addition, the AUClast in the data set on Rattus norvegicus [12] amounted to 58500 ng·h/mL; in the data set with Canis familiaris, 91100 ng·h/mL. This molecule also returned a solubility in data set [9] of 50 µg/mL (≈ 124 µM). Further, the result in [6] and in data set [7] was Active. In addition, the Vd in data set [13] was found to be 0.4 L/kg.

In turn, `O=C(O)Cn1c2c(c3cc(F)ccc31)CN(C(=O)c1cccs1)CC2` yielded a bioavailability in data set [2] of 5%. In data set [3], this molecule gave a half-life of 0.6 h. Also, the AUClast in the data set with Rattus norvegicus [4] came out at 244 ng·h/mL. In [17], this molecule came in with a solubility of 50 µg/mL (≈ 140 µM). Besides, the Vd in data set [8] amounted to 0.4 L/kg.

As for `O=C(O)Cn1c2c(c3ccccc31)CN(C(=O)c1cccc(Cl)c1)CC2`, the solubility in data set [18] was 110 µg/mL (≈ 298 µM).

`O=C(O)Cn1c2c(c3cc(F)ccc31)CN(C(=O)Cc1c[nH]c3ccccc13)CC2`: the bioavailability in data set [19] worked out at 2%. In addition, in data set [20], the half-life was 1.2 h. The clearance in data set [21] is 11 mL/min/kg. Further, the AUClast with Rattus norvegicus [22] was found to be 62 ng·h/mL. This molecule showed a solubility in data set [18] of 45 µg/mL (≈ 111 µM). The Vd in [23] is 0.4 L/kg.
